High-throughput results (PubChem BioAssay)
SENP8 block-1: inhibitors of human SENP8 protease; inhibition, % at 20 µM; actives 0.64% (n = 360,000); Q96LD8; recombinant SENP8, Nedd8 substrate fluorescence; AID 602440; in the data active = inhibition mostly above about 40%, no sharp cut-off; inactive = mostly below about 27%
Platelet DG rel: platelet dense granule release activity; actives 0.22% (n = 300,000); inhibition, %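 (compounds screened at 7.5 µM in platelet-rich plasma)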; human platelet-rich plasma, SFLLRN dense granule ATP release, luminescence;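 active = mean replicate score, as percent of positive control, at or above 50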
SENP1 inh: inhibitors of human SENP1 SUMO protease catalytic domain | Q9P0U3 | recombinant SENP1 catalytic domain, CyPet-SUMO1-YPet FRET cleavage | inhibition, % at 10 µM | actives 0.21% (n = 360,000) | AID 624204;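 active = inhibition at least 30% at 10 µM, raw YFP signal under a set limit, fluorescence ratio 0.5 to 1.5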
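Compound: 10 µM single point, 0.5% DMSO; Test system: hSENP1 catalytic domain, recombinant; Timing: 50 min reaction at room temperature; Technique: FRET, CFP and YFP emission; Control set: no-enzyme wells low, DMSO-plus-enzyme wells high control.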
SENP6 block: inhibitors of human SENP6 protease. inhibition, % at 10 µM. Recombinant SENP6 catalytic domain, aminoluciferin luminescence. actives 1.8% (n = 330,000). Q9GZR1;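 active = inhibition above about 50% at the single tested dose, limit read from the data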
SENP8 block-2: blocks the human protease SENP8. AID 2540. Q96LD8. actives 1.2% (n = 330,000). inhibition, % at 10 µM. purified SENP8, Z-RLRGG-aminoluciferin cleavage, luminescence; in the data active = inhibition above about 50%
SENP7 inh: SENP7 protease inhibition; Q9BQF6; recombinant SENP7, Z-RLRGG-aminoluciferin luminescence, 40 min; inhibition, % at 5 µM; actives 1.5% (n = 330,000); AID 434973;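 active = inhibition above about 50% at the single test dose, limit read from the data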
Target sequence (Q9BQF6 706-1050 limits assumed): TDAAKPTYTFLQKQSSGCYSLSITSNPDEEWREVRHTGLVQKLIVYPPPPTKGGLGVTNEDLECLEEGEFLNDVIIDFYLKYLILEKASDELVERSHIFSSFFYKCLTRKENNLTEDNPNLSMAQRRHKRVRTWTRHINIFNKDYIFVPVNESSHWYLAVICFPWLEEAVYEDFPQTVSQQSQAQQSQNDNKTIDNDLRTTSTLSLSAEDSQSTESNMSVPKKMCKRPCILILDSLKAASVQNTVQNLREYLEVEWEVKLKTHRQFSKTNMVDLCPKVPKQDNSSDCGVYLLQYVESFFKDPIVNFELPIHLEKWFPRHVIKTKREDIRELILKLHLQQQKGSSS
SENP8 confirm: confirmation of human SENP8 protease inhibitors. shares compounds with SENP7 inh. Recombinant SENP8, Z-RLRGG-aminoluciferin luminescence, 60 min. inhibition, % at 12.5 µM. actives 40% (n = 6,200);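 active = mean inhibition across replicates above about 50%, limit read from the data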
SENP6 confirm: confirmation of human SENP6 protease inhibitors. shares compounds with SENP7 inh. recombinant SENP6, Z-RLRGG-aminoluciferin luminescence. inhibition, % at 12.5 µM. actives 58% (n = 6,200)
SENP7 confirm: human SENP7 inhibition, confirmed; inhibition, % at 12.5 µM; shares compounds with SENP7 inh; recombinant SENP7, Z-RLRGG-aminoluciferin luminescence, 40 min; actives 69% (n = 6,200); AID 488917
Casp3 SENP sel: selectivity test for SENP inhibitors: human caspase-3 inhibition | shares compounds with SENP7 inh | purified caspase-3, Z-DEVD-aminoluciferin luminescence, 60 min | inhibition, % at 12.5 µM | actives 60% (n = 6,200) | AID 488918;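 active = mean inhibition above about 50%, limit read from the data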
Target sequence (P42574 28-227 limits assumed): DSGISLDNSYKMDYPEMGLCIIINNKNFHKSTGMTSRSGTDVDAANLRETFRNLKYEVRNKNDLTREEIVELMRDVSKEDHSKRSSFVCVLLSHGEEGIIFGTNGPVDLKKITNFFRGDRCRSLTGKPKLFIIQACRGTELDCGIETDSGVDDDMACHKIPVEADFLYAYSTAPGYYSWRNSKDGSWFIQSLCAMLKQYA
Luc interf: interferes with luciferase luminescence in SENP counter-screen; shares compounds with SENP7 inh; Pre-incubated SENP8/Z-RLRGG-aminoluciferin, luciferase luminescence interference; inhibition, % at 12.5 µM; actives 39% (n = 6,200); AID 488919;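 active = mean inhibition above about 50% when retested at one dose, limit read from the data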
Each line names hits and unclear results; the compound was inactive in the other large screens (follow-up assays come after a bar, where shown); ! = a repeat was not active. Only some compounds are listed: those with a hit (about 2.6% of all), similar ones and a draw of the others.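 The calls were made as follows, unless noted: active = mean inhibition above about 50% in the one-dose retest (limit read from the data); inactive = the rest.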

Cc1c(C(=O)Nc2nccs2)oc2c(Cl)cccc12	none
COc1cccc(C2CC(c3cccs3)=NN2C(=O)CSC2=NN3CCCC(=O)N=C3S2)c1OC (centres undefined)	none
Clc1ccc(-c2nnc(N3CCCC3)nn2)cc1	SENP6 block 68 | SENP8 confirm inactive | SENP6 confirm inactive | SENP7 confirm 58 | Casp3 SENP sel 55 | Luc interf inactive
O=C1CCCC(=NNC(=O)c2cc3ccccc3cc2O)C1	SENP6 block 90, SENP8 block-2 89, SENP7 inh 88 (no result: Platelet DG rel) | SENP8 confirm 89 | SENP6 confirm 92 | SENP7 confirm 101 | Casp3 SENP sel 93 | Luc interf 88
c1ccc(-c2nc(-c3nccc4ccccc34)oc2-c2ccccc2)cc1	SENP6 block 86, SENP8 block-2 64, SENP7 inh 85 | SENP8 confirm inactive | SENP6 confirm inactive | SENP7 confirm 61 | Casp3 SENP sel 76 | Luc interf 65
COc1ccc(NC(=O)CSc2nc(C)c3c(c2C#N)CCCC3)cc1	none
Cc1ccc(-n2[nH]c(C)c(C=NC34CN5CN(CN(C5)C3)C4)c2=O)cc1C	none
COc1ccc(NC(=O)Nc2ccc(OC)cc2)cc1	none
Cc1ccc(C(=O)Nc2ccc3c(c2)OCO3)o1	SENP6 block 50.5 (no result: Platelet DG rel) | SENP8 confirm inactive | SENP6 confirm inactive | SENP7 confirm 66.6 | Casp3 SENP sel 77.0 | Luc interf 52.3
CCn1cc(C(=O)NCCc2ccc(OC)c(OC)c2)c(=O)c2cc(S(=O)(=O)N3CCOCC3)ccc21	none
CCn1c(CNc2ccc(OC)cc2)nnc1SCC(=O)N1CCCc2ccccc21	none
Fc1ccccc1-c1nc(-c2ccc(Br)o2)no1	SENP6 block 84, SENP8 block-2 85, SENP7 inh 89 | SENP8 confirm inactive | SENP6 confirm 83 | SENP7 confirm 97 | Casp3 SENP sel 68 | Luc interf inactive
Cc1cc(C(=O)Nc2ccc3c(c2)OCCO3)ccc1[N+](=O)[O-]	SENP6 block 84.3, SENP8 block-2 77.0, SENP7 inh 91.8 | SENP8 confirm inactive | SENP6 confirm 56.7 | SENP7 confirm 94.4 | Casp3 SENP sel 81.4 | Luc interf inactive
Cc1ccc(C)c(NC(=O)c2cc3ccccn3n2)c1	SENP6 block 56 | SENP8 confirm inactive | SENP6 confirm inactive | SENP7 confirm 74 | Casp3 SENP sel 72 | Luc interf 60
COc1cccc(/C(C)=N/N=C(\C)c2cccc(OC)c2)c1	SENP6 block 80.9, SENP8 block-2 61.4, SENP7 inh 66.1 | SENP8 confirm inactive | SENP6 confirm 56.1 | SENP7 confirm 85.3 | Casp3 SENP sel 54.9 | Luc interf inactive
CCCc1nnc(SCC(=O)N2CCOCC2)n1CC1CCCO1 (centres undefined)	none
Cc1cc(C)c2c(c1)C(=O)/C(=C/c1ccc(C(=O)O)cc1)CC2	SENP6 block 92, SENP8 block-2 75 | SENP8 confirm 62 | SENP6 confirm 51 | SENP7 confirm 53 | Casp3 SENP sel 58 | Luc interf inactive
O=C(O)c1ccc(/C=C/C(=O)c2ccc3c(c2)OCCCO3)cc1	SENP6 block 60 | SENP8 confirm 70 | SENP6 confirm 57 | SENP7 confirm 74 | Casp3 SENP sel inactive | Luc interf 78
O=C(Nc1c[nH]c(=O)[nH]c1=O)c1cccc(F)c1	SENP8 block-2 62 | SENP8 confirm inactive | SENP6 confirm inactive | SENP7 confirm inactive | Casp3 SENP sel inactive | Luc interf inactive
O=C(c1cccs1)N1C[C@@H](O)[C@H](n2cc(C3CC3)nn2)C[C@@H]1c1ccc(Cl)cc1	none (no result: Platelet DG rel, SENP6 block, SENP8 block-2, SENP7 inh)
O=C(Oc1ccc(/C=N/Nc2ccccc2)cc1)c1ccccc1	none
Cc1nc(NC(=O)c2ccc3c(c2)OCO3)ccc1Br	SENP6 block 81, SENP8 block-2 74, SENP7 inh 77 | SENP8 confirm inactive | SENP6 confirm 72 | SENP7 confirm 89 | Casp3 SENP sel 73 | Luc interf inactive
Cc1cc(C(=O)Nc2ccccc2C(=O)O)oc1C	SENP6 block 64 | SENP8 confirm 68 | SENP6 confirm 64 | SENP7 confirm 90 | Casp3 SENP sel 88 | Luc interf 73
O=C(NCC(c1cccnc1)N1CCN(c2ccc(F)cc2)CC1)c1cccc(Cl)c1 (centres undefined)	none
Cc1ccc(S(=O)(=O)N/N=C/c2c[nH]c3ccccc23)cc1	none
CCOC(=O)CNC(=O)CNC(=O)c1nn(-c2ccc(OC)c(Cl)c2)c(=O)c2ccccc12	none
O=C(Nc1ccc2c(c1)OCCO2)c1ccc(Br)o1	SENP6 block 77.0, SENP8 block-2 55.3, SENP7 inh 73.8 (no result: Platelet DG rel) | SENP8 confirm 77.3 | SENP6 confirm 69.7 | SENP7 confirm 91.2 | Casp3 SENP sel 85.2 | Luc interf 74.3
COc1ccc(C(=O)Nc2ccc(N3CCCCC3)cc2)cc1Br	SENP7 inh 68.4 | SENP8 confirm inactive | SENP6 confirm inactive | SENP7 confirm inactive | Casp3 SENP sel inactive | Luc interf inactive
CN(C)c1ccc(Nc2nc(-c3cccnc3)cs2)cc1	SENP6 block 87.7, SENP8 block-2 86.6, SENP7 inh 89.1 | SENP8 confirm inactive | SENP6 confirm 78.1 | SENP7 confirm 96.3 | Casp3 SENP sel 92.2 | Luc interf inactive
O=C(c1cc(-c2ccc(Cl)c(Cl)c2)on1)N1CCCCC1	SENP7 inh 57.1 | SENP8 confirm inactive | SENP6 confirm inactive | SENP7 confirm inactive | Casp3 SENP sel inactive | Luc interf inactive
CCN1CCN(CCNC(=O)CCCCCn2c(=O)[nH]c3cc(C(=O)OC)ccc3c2=O)CC1	none
O=C1/C(=C/c2cccc([N+](=O)[O-])c2)Oc2cc(O)ccc21	SENP6 block 67, SENP8 block-2 54 | SENP8 confirm inactive | SENP6 confirm inactive | SENP7 confirm inactive | Casp3 SENP sel inactive | Luc interf inactive
O=C1CCCCC1Sc1nnc(-c2ccc3c(c2)OCO3)o1 (centres undefined)	SENP6 block 80, SENP8 block-2 68, SENP7 inh 73 | SENP8 confirm 72 | SENP6 confirm 72 | SENP7 confirm 93 | Casp3 SENP sel 89 | Luc interf 77
COc1cc(OC)c2cc[nH]c2c1	Platelet DG rel inconclusive
COc1ccc(NC(=O)NC(C)c2ccc3c(c2)OCO3)c(OC)c1 (centres undefined)	none
